One compound from paper PMC8232391 (Drug Design, Development and Therapy, 2021) can be followed below.

Data set [1] can be described thus: Stability of DUV in spiked human plasma samples. It is filed as in vitro ADME.
Data set [2] in a line: Stability of stock and working standard solutions of DUV. Format: physicochemical. Conditions: refrigerator temperature (8°C) for 30 days. An outline of the steps:
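Stock solutions (1.0 mg mL–1 in acetonitrile) and working standards diluted in mobile phase were held 24 h at room temperature and 30 days refrigerated (below 10°C). They were then analysed by the HPLC-FD method against freshly spiked calibration standards.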

In the case of `C[C@H](Nc1ncnc2[nH]cnc12)c1cc2cccc(Cl)c2c(=O)n1-c1ccccc1` [DUV, 8-chloro-2-phenyl-3-[(1S)-1-(7H-purin-6-ylamino)ethyl]isoquinolin-1-one], the “Time stable in spiked human plasma” value in data set [1] (autosampler storage conditions) is at least 48 h; in data set [1] (room temperature on the bench), at least 6 h. In addition, the “Stability in spiked human plasma” value in data set [1] (three freeze–thaw cycles) and in data set [1] (−80°C for 60 days) was “stable” each time. Moreover, in data set [2], the “Stability of stock and working standard solutions” value is “stable”.
